The source made the active and inactive calls. The rule behind the calls is not given here.
How the values were obtained:
[1] = Chemical stability of compound in DMSO at 4 degree C measured after 30 days by NMR analysis; format: physicochemical; details: read-out: Stability
[2] = Chemical stability of compound in DMSO at 4 degree C measured after 7 days by NMR analysis; format: physicochemical; details: read-out: Stability
[3] = target: T1, Free fatty acid receptor 3 (Mus musculus) (UniProt Q3UFD7); assay: Agonist activity at FFA3 in C57/BL6 mouse DRG neurons assessed as increase in intracellular calcium level at 5 uM by Fura-8/AM staining based inverted fluorescence microscopy; format: functional, cell-based
T1 sequence (whole entry): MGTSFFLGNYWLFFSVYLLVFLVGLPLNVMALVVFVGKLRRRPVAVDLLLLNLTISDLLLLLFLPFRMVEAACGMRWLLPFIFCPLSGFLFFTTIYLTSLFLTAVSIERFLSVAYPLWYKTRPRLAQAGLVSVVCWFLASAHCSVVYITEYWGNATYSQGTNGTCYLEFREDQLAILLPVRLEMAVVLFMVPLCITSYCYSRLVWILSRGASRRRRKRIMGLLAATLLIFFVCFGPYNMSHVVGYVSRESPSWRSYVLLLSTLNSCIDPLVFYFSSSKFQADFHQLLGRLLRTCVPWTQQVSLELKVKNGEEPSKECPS
Outline: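 Mouse colonic-innervating DRGs (T9–L2), wild-type C57/BL6 and FFA3 knockout, digested with papain/L-cysteine then collagenase/dispase, triturated, cultured overnight on matrigel. Cells loaded with Fura 8-AM (3 μM, 20 min, 37 °C), perfused with HEPES buffer pH 7.4, ligand applied 3 min, then ionomycin 5 μM as positive control. Read-out: relative fluorescence by real-time imaging; N = 3 mice per genotype.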

[4] = target: T2, Free fatty acid receptor 2 (Homo sapiens) (UniProt O15552); assay: Agonist activity at human C-terminal eYFP tagged FFA2 receptor stably expressed in Flp-In T-Rex 293 cells assessed as inhibition of forskolin-induced cAMP production at 10 uM after 30 mins by HTR-FRET assay; format: functional, cell-based
T2 sequence (whole entry): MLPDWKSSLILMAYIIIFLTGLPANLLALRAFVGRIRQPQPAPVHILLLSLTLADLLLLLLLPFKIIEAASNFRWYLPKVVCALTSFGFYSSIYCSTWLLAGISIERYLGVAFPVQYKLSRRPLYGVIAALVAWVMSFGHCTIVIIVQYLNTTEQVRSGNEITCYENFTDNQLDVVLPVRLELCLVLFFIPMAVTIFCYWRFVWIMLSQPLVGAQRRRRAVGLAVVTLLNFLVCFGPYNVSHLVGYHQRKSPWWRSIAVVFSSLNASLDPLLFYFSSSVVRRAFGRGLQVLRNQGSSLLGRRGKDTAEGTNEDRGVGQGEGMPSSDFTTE

[5] = Chemical stability of compound in DMSO assessed as compound degradation at 25 degree C measured after 30 days by NMR analysis; format: physicochemical; details: 720 h
[6] = target: Free fatty acid receptor 1 (Homo sapiens) (UniProt O14842); assay: Agonist activity at human C-terminal eYFP tagged FFA1 receptor stably expressed in HEK293T cells cotransfected with nano-luciferase assessed as recruitment of beta-arrestin2 at 10 uM followed by TUG-770 addition prior to compound treatment by BRET assay; format: cell-based
[7] = target: T3, Free fatty acid receptor 4 (Homo sapiens) (UniProt Q5NUL3); assay: Agonist activity at human C-terminal eYFP tagged FFA4 receptor stably expressed in HEK293T cells cotransfected with nano-luciferase assessed as recruitment of beta-arrestin2 at 10 uM followed by TUG-891 addition prior to compound treatment by BRET assay; format: cell-based
T3 sequence (whole entry): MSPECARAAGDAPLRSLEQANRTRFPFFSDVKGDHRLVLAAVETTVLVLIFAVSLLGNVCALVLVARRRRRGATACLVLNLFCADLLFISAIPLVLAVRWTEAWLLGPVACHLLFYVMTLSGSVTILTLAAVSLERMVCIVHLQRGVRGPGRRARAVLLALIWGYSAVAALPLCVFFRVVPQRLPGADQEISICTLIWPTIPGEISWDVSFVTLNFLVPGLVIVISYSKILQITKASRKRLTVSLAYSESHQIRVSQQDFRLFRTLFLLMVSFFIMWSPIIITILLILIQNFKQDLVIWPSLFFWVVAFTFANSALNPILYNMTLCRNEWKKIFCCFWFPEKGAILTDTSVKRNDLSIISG

[8] = target: Voltage-dependent L-type calcium channel subunit alpha-1C (Homo sapiens, UniProt Q13936); assay: Displacement of [3H]-PN200-110 from recombinant full length human L-type calcium channel expressed in HEK293 cells at 10 uM incubated for 120 mins by radiometric scintillation counting method; format: cell-based; details: hek293, 2 h
[9] = Chemical stability of compound in DMSO at 25 degree C measured after 7 days by NMR analysis; format: physicochemical; details: read-out: Stability
[10] = target: G-protein coupled receptor 84 (Homo sapiens) (UniProt Q9NQS5); assay: Agonist activity at human C-terminal Gia tagged GPR84 receptor stably expressed in Flp-In T-Rex 293 cells assessed as inhibition of forskolin-induced cAMP production at 10 uM after 45 mins by HTR-FRET assay; format: functional, cell-based
[11] = test system: DRG neuron; assay: Effect on intracellular calcium level in FFA3 knock out C57/BL6 mouse DRG neurons at 5 uM by Fura-8/AM staining based inverted fluorescence microscopy; format: functional, cell-based
Outline: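 DRGs from T9–L2 spinal cord of FFA3 knock-out and wild-type C57/BL6 mice; papain/L-cysteine then collagenase/dispase digestion (20 min each, 37 °C), trituration, matrigel coverslips, overnight culture in DMEM/10% FCS. Fura 8-AM (3 μM) loading 20 min, 37 °C; perfusion with HEPES buffer pH 7.4 at room temperature; ligand applied 3 min, then ionomycin 5 μM. Relative fluorescence; N = 3 mice.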

[12] = target: T4, Free fatty acid receptor 3 (Homo sapiens) (UniProt O14843)
T4 sequence (whole entry): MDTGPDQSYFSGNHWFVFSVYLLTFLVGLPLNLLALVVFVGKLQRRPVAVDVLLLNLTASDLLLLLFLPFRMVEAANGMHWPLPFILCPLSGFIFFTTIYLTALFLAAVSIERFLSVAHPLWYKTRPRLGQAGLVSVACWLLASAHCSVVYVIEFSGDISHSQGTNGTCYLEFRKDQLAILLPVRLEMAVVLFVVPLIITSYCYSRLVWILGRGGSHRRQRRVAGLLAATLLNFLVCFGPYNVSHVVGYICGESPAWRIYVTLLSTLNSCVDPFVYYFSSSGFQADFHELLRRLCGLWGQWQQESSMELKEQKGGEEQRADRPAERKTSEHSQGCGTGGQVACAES

[13] = target: T5, Free fatty acid receptor 3 (Homo sapiens, UniProt O14843); assay: (§1) Positive allosteric modulation at human FFA3 receptor stably expressed in Flp-In T-Rex HEK293 cells cotransfected with eYFP assessed as inhibition of forskolin-induced cAMP production measured after 1 hr in presence of 1 uM propionate by fluorescence plate reader assay; format: functional, cell-based
T5 sequence (O14843 whole entry): T4 sequence (whole entry)

[14] = target: T4, Free fatty acid receptor 3 (Homo sapiens); assay: as §1; format: functional, cell-based
[15] = target: T4, Free fatty acid receptor 3 (Homo sapiens); remark: listed apart in the source
[16] = target: T4, Free fatty acid receptor 3 (Homo sapiens); assay: Negative allosteric modulation at human FFA3 receptor stably expressed in Flp-In T-Rex HEK293 cells cotransfected with eYFP assessed as effect on forskolin-induced cAMP production at 30 uM measured after 1 hr in presence of 3 uM propionate by fluorescence plate reader assay
[17] = target: T5, Free fatty acid receptor 3; assay: Agonist activity at human FFA3 receptor stably expressed in Flp-In T-Rex HEK293 cell membrane assessed as stimulation of [35S]-GTPgammaS binding measured after 1 hr in presence of GDP by liquid scintillation spectrometry
[18] = target: T5, Free fatty acid receptor 3

Voltage-dependent L-type calcium channel subunit alpha-1C, sequence (Q13936 whole entry): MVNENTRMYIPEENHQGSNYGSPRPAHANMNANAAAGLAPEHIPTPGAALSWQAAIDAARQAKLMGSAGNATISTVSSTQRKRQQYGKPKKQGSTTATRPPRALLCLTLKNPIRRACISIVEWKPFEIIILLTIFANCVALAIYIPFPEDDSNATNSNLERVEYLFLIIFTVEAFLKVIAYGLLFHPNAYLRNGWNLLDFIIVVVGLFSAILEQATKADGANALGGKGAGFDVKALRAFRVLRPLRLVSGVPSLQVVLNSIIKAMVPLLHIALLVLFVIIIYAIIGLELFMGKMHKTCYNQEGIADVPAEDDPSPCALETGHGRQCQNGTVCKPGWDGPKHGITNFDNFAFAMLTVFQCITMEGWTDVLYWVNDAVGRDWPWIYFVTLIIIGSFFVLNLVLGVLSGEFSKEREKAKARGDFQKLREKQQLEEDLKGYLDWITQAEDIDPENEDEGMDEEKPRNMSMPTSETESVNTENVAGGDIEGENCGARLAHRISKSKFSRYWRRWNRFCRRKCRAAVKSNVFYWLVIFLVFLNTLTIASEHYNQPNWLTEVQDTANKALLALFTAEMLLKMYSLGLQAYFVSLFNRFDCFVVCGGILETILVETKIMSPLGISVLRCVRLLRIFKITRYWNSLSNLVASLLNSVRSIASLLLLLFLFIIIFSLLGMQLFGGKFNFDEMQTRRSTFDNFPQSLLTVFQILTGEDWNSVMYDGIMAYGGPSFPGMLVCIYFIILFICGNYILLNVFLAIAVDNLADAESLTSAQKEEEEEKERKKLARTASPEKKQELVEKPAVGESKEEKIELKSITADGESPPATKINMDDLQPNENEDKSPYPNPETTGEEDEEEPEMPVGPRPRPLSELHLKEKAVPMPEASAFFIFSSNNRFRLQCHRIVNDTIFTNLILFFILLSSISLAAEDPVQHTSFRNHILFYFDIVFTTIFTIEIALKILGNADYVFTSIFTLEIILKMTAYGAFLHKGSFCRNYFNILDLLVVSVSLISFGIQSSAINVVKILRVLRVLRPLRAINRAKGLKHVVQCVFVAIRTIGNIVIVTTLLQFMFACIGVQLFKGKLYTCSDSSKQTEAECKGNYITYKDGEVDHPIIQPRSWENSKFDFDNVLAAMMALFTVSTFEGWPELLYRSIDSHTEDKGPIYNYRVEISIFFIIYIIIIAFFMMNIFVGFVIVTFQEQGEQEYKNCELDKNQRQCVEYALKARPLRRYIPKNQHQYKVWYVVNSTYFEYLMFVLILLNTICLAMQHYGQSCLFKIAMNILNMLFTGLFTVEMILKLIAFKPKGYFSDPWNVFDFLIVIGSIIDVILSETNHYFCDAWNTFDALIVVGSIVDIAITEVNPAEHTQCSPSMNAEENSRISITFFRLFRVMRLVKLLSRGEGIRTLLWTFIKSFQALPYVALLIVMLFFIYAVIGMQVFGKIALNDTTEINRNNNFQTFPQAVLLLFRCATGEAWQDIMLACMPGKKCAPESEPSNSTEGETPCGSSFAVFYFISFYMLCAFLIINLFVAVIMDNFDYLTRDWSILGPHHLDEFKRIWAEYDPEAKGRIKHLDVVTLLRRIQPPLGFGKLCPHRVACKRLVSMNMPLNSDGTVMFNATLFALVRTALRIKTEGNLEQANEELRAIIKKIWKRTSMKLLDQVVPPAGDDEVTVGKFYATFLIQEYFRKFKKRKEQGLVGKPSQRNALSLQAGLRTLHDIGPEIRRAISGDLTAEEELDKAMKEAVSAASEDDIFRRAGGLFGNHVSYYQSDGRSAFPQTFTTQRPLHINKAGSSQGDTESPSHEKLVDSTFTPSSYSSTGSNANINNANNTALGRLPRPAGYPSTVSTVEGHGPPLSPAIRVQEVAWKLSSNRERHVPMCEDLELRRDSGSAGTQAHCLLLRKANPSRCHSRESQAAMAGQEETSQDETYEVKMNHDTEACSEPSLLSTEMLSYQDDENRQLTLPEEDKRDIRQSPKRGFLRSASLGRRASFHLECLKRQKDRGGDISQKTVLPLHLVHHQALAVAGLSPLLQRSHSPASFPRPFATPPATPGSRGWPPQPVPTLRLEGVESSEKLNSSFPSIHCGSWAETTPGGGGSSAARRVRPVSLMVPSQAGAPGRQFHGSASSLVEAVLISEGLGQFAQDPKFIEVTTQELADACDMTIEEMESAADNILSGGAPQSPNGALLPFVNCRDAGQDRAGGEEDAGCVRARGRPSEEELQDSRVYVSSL
G-protein coupled receptor 84 (Homo sapiens), sequence (Q9NQS5 whole entry): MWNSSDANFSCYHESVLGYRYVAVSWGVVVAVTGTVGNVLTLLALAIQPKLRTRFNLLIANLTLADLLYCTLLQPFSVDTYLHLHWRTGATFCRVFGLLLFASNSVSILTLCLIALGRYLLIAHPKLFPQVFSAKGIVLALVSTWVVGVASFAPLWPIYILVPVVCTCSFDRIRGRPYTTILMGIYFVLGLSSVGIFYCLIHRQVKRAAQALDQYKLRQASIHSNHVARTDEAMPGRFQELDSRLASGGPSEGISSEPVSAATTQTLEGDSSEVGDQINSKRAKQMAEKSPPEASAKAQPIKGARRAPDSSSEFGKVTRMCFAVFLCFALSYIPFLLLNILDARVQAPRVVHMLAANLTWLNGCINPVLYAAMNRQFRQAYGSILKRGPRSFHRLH
Free fatty acid receptor 1 (Homo sapiens), sequence (O14842 whole entry): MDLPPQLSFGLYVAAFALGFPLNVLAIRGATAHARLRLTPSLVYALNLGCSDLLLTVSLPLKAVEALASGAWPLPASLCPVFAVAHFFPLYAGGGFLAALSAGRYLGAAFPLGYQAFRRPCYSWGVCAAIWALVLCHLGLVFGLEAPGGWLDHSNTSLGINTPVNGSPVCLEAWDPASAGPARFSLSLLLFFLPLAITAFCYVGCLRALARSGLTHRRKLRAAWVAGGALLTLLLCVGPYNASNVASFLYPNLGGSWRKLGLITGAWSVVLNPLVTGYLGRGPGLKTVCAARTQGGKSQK

Compound: CCCC1C(C(=O)Nc2cc(Cl)ccc2Cl)=C(C)NC2=C1C(=O)CCC2 (centres undefined)
- remaining at 720 h [1]: 100%
- remaining at 168 h [2]: 100%
- Activity [3]: Active
- Activity [4]: inactive
- Stability [5]: Unstable
- Activity [6]: inactive
- Activity [7]: inactive
- inhibition (INH) [8]: Not Active
- remaining at 168 h [9]: 100%
- Activity [10]: inactive
- Activity [11]: inactive

Compound: CC1=C(C(=O)c2ccccc2)C(CC(C)C)C2=C(CCCC2=O)N1 (centres undefined)
- pEC50 [12]: inactive

Compound: CC1=C(C(=O)Nc2ccccc2C)C(c2ccco2)C2=C(CCCC2=O)N1 (centres undefined)
- Activity [4]: inactive
- EC50 [13]: 0.537 µM
- Activity [6]: inactive
- Activity [7]: inactive
- inhibition (INH) [8]: Not Active
- Activity [10]: inactive

Compound: CCN(CC)CCOCC1C(C(=O)Nc2cc(Cl)ccc2Cl)=C(C)NC2=C1C(=O)CCC2 (centres undefined)
- pEC50 [12]: inactive

Compound: COC(=O)C1=C(C)NC(C)=C(C(=O)Nc2ccccc2C)C1CC(C)C (centres undefined)
- pEC50 [12]: inactive

Compound: CC1=C(C(=O)Nc2ccccc2C)C(CC(C)C)C(C(=O)c2ccccc2)=C(C)N1 (centres undefined)
- pEC50 [12]: inactive
- pEC50 [14]: inactive

Compound: CC1=C(C(=O)Nc2cc(Cl)ccc2Cl)C(c2ccco2)C2=C(CCCC2=O)N1 (centres undefined)
- Activity [4]: inactive
- Activity [6]: inactive
- Activity [7]: inactive
- inhibition (INH) [8]: Not Active
- Activity [10]: inactive

Compound: CC1=C(C(=O)Nc2cc(Cl)ccc2Cl)C(CNC(=O)OC(C)(C)C)C2=C(CCCC2=O)N1 (centres undefined)
- pEC50 [12]: inactive

Compound: Cc1ccccc1NC(=O)c1c(C)nc2c(c1-c1ccco1)C(=O)CCC2
- pEC50 [12]: inactive
- pEC50 [14]: inactive

Compound: Cc1ccccc1NC(=O)C1=C(c2ccccc2)NC2=C(C(=O)CCC2)C1c1ccco1 (centres undefined)
- pEC50 [12]: inactive

Compound: CC1=C(C(=O)Nc2ccccc2C)C(c2ccccc2Br)C2=C(CCCC2=O)N1 (centres undefined)
- pEC50 [15]: inactive

Compound: CC1=C(C(=O)Nc2cc(Cl)ccc2Cl)C(CN)C2=C(CCCC2=O)N1 (centres undefined)
- pEC50 [12]: inactive

Compound: CC1=C(C(=O)Nc2cc(Cl)ccc2Cl)C(CC2CCN(C(=O)OC(C)(C)C)CC2)C2=C(CCCC2=O)N1 (centres undefined)
- pEC50 [12]: inactive
- Activity [16]: Active

Compound: CCC(=O)O [PROPIONIC ACID]
- EC50 [17]: 10.7 µM
- EC50 [18]: 11.7 µM

Compound: CC1=C(C(=O)Nc2cc(Cl)ccc2Cl)C(CC2CCNCC2)C2=C(CCCC2=O)N1 (centres undefined)
- pEC50 [12]: inactive

Compound: CC1=C(C(=O)Nc2cc(Cl)ccc2Cl)C(C2CCCC2)C2=C(CCCC2=O)N1 (centres undefined)
- Activity [4]: inactive
- Activity [6]: inactive
- Activity [7]: inactive
- inhibition (INH) [8]: Not Active
- Activity [10]: inactive

Compound: COC(=O)C1=C(C)NC2=C(C(=O)CCC2)C1CC(C)C (centres undefined)
- pEC50 [12]: inactive

Source: ChEMBL document CHEMBL4402580, “Structure-Activity Relationship Studies of Tetrahydroquinolone Free Fatty Acid Receptor 3 Modulators” (J Med Chem, 2020)
